From ChEMBL document CHEMBL1129251 (J Med Chem, 1996) come the findings set out here.

The target in test [1] is T1, Adrenergic receptor alpha-1 (Rattus norvegicus, UniProt P15823+P23944+P43140).
T1 sequence (P15823 whole entry): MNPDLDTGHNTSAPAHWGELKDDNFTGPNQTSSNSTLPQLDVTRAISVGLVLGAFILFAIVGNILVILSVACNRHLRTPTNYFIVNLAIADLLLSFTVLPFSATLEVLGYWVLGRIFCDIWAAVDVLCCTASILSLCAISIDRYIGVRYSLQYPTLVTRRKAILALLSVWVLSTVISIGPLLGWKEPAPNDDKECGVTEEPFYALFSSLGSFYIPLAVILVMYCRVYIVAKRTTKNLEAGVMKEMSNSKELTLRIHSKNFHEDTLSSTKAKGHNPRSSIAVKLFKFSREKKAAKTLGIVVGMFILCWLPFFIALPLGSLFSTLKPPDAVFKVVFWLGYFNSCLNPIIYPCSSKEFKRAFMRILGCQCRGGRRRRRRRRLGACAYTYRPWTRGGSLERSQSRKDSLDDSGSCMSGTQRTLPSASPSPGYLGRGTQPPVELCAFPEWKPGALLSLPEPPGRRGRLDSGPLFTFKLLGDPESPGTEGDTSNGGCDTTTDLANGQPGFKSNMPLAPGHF
T1 sequence (P23944 whole entry): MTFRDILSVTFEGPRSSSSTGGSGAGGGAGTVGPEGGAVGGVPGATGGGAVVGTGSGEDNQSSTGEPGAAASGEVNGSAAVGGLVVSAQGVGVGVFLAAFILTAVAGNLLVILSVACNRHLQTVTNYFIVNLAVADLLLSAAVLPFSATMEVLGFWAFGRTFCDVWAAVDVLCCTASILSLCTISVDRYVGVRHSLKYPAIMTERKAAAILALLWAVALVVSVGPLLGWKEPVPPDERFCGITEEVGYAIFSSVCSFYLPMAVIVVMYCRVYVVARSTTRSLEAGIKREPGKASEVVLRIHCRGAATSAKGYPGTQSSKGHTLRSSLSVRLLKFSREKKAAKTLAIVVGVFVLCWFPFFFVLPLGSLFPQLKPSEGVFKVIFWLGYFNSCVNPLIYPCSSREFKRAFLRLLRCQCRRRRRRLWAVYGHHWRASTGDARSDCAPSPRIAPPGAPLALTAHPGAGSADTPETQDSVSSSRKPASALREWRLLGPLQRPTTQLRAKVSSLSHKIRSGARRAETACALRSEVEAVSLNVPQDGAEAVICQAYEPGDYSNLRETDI
T1 sequence (P43140 whole entry): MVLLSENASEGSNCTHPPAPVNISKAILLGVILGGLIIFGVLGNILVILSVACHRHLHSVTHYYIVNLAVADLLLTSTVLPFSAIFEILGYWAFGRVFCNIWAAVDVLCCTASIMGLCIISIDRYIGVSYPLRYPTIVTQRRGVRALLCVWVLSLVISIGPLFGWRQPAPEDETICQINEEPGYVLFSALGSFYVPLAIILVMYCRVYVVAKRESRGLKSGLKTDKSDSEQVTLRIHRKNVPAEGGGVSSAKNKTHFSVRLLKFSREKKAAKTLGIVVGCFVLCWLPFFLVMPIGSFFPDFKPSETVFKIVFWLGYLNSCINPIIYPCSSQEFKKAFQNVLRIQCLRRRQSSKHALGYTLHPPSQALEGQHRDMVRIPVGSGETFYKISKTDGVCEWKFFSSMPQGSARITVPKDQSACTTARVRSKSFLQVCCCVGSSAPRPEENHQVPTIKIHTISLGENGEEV
Put plainly: Alpha-1 adrenergic receptor binding affinity in rat brain membranes. Type of test: cell membranes. Summed up: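 Rat frontal cortex membranes, washed in 50 mM Tris-HCl/10 mM MgCl2 pH 7.4, at about 300 µg/mL protein. Labelled with 0.1 nM [3H]prazosin in the same buffer. Nonspecific binding set by 10 µM phentolamine. 30 °C for 30 min, then filtration and scintillation counting, in triplicate.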

In test [2] the target is T2, Adrenergic receptor alpha-2 (Rattus norvegicus, UniProt P22086+P19328+P22909).
T2 sequence (P22086 whole entry): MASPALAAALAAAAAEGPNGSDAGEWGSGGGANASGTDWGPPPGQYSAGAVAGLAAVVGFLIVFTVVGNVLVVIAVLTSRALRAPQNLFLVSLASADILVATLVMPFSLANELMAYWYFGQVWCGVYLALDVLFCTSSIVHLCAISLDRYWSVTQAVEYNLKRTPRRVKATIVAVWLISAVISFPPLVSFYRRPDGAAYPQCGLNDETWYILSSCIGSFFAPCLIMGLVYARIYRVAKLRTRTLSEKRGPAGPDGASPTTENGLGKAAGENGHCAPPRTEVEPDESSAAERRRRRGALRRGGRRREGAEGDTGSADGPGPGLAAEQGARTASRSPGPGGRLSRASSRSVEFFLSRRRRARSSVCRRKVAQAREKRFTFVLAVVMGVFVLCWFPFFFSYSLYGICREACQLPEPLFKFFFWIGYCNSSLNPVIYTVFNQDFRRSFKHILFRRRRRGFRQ
T2 sequence (P19328 whole entry): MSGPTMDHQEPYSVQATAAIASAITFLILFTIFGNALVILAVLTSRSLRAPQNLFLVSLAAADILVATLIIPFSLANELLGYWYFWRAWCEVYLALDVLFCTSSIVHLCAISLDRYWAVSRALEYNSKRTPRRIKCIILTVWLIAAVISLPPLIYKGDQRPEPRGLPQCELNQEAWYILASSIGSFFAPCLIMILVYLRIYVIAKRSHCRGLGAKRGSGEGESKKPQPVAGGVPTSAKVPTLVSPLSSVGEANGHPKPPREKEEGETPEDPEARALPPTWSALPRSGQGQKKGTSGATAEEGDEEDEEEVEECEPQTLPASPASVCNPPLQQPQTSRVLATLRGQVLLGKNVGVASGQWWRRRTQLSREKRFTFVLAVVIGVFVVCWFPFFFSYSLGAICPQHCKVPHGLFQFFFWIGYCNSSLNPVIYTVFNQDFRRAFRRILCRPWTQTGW
T2 sequence (P22909 whole entry): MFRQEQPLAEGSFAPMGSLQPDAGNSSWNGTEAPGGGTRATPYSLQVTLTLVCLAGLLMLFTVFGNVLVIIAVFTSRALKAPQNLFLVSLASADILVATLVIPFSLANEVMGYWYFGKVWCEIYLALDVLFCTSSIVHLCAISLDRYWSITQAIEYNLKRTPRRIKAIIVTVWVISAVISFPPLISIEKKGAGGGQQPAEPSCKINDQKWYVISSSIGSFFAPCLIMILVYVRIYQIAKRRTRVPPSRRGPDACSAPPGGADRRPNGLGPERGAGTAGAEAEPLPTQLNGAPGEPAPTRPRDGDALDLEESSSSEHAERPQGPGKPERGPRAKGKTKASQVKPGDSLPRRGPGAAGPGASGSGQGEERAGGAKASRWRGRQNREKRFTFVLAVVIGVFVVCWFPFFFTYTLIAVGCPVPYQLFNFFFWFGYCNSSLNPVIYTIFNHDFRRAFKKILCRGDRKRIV
Put plainly: Alpha-2 adrenergic receptor binding affinity was tested against membrane preparations of rat brain using 0.2 nM [3H]rauwolscine as radioligand. An outline of the steps: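 Rat frontal cortex membranes at about 500 µg/mL protein, labelled with [3H]rauwolscine in Tris buffer pH 7.4 containing 10 mM EDTA. Nonspecific binding set by 10 µM phentolamine. 30 °C for 30 min, then filtration and scintillation counting, in triplicate.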

The structures appear in SMILES notation.

For `CC(c1c[nH]cn1)c1cccc2ccccc12` (configuration not stated), the Ki in test [1] was found to be 224 nM; in test [2] it was 13 nM.

With `c1cc2c3c(cccc3c1)C(c1c[nH]cn1)CC2` (configuration not stated), the values for the Ki in test [1] and in test [2] were 55 nM and 33 nM, respectively. On to `c1ccc2c3c(ccc2c1)CCCC3c1c[nH]cn1` (configuration not stated), for which, in test [1], the Ki was found to be 655 nM. Take `C/C=C(\c1c[nH]cn1)c1cccc2ccccc12`: the Ki worked out at 57 nM in test [1] and 1890 nM in test [2].

A word on the Ki: it is the equilibrium dissociation constant of an inhibitor or competing ligand from its target. Lower therefore signals a stronger hold on the target.
